Assay results from article PMC8268672 (Bioorganic Chemistry, 2021).
In brackets after ≈: the same amount, converted by molar mass. Where two headings read alike, the source gives them in different places.

How the values were obtained:
[1] = system: Pseudomonas aeruginosa (MCCB 0035); test: Agar disk diffusion, inhibition zone; type: cell-based; conditions: 100 µg/8 mm disc, triplicate, mean ± SD
Human Coronavirus (229E) = test: CPE reduction assay in HEL cells; type: cell-based; conditions: read-out: Antiviral EC50, Human Coronavirus (229E)
[2] = system: Candida albicans (NCIM 2087); test: MIC, broth microdilution; type: cell-based; conditions: NCIM2087, read-out: Minimum inhibitory concentration (MIC), CA
In short: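 CLSI broth microdilution in Sabouraud liquid medium, with test compound two-fold serially diluted from 512 to 0.25. Fungal broth culture grown 24 h at 35 °C to 0.5 McFarland turbidity, then adjusted with sterile solution to a final […] inoculum. MIC expressed in µg/mL.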

[3] = system: Lactobacillus casei (NCIM-2651); test: Agar disk diffusion, inhibition zone; type: cell-based; conditions: 100 µg/8 mm disc, triplicate, mean ± SD
[4] = system: Aspergillus fumigatus (NCIM 2081); test: MIC, broth microdilution; type: cell-based; conditions: NCIM2081, read-out: Minimum inhibitory concentration (MIC), AF
In short: (§1)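 Antifungal MICs by CLSI broth microdilution in Sabouraud liquid medium. Test compounds and standard drugs are serially diluted two-fold from 512 to 0.25. The fungal broth culture is grown 24 h at 35 °C to a 0.5 McFarland turbidity, then adjusted with sterile solution to the final inoculum.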

[5] = system: Aspergillus niger (NCIM 2191); test: Agar disk diffusion, inhibition zone; type: cell-based; conditions: 100 µg/8 mm disc, triplicate, mean ± SD
In short: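 For the fungal strain, discs soaked in test compound solution (DMSO stock diluted with distilled water) sat on seeded Mueller-Hinton agar. Clotrimazole was the reference. Incubation ran 48 h at 35 °C, in triplicate. Zone of growth inhibition recorded in mm as the mean diameter around each disc.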

[6] = system: Aspergillus niger (NCIM 2191); test: MIC, broth microdilution; type: cell-based; conditions: NCIM2191, read-out: Minimum inhibitory concentration (MIC), AN
In short: as §1

Para-influenza-3 virus = test: CPE reduction assay in Vero cells; type: cell-based, Parainfluenza-3 virus; conditions: Vero, read-out: Antiviral EC50, Para-influenza-3 virus
[7] = system: Escherichia coli (ATCC 8739); test: MIC, broth microdilution; type: cell-based; conditions: ATCC8739, read-out: Minimum inhibitory concentration (MIC), EC
In short: (§2)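 Broth microdilution per CLSI in Mueller-Hinton broth, using two-fold serial dilutions of test compound and reference drugs from 512 to 0.25. Bacterial broth cultures were grown 2-6 h to 0.5 McFarland turbidity, then diluted with sterile solution to the final inoculum. MIC is reported in µg/mL.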

Influenza B B/Ned/537/05 = test: CPE reduction assay in MDCK cells; type: cell-based; conditions: Influenza B virus, read-out: Antiviral EC50, Influenza B B/Ned/537/05, MTS
[8] = system: Cryptococcus neoformans (ATCC 9011); test: MIC, broth microdilution; type: cell-based; conditions: ATCC9011, read-out: Minimum inhibitory concentration (MIC), CN
In short: as §1

[9] = system: Bacillus cereus (NCIM-2458); test: Agar disk diffusion, inhibition zone; type: cell-based; conditions: 100 µg/8 mm disc, triplicate, mean ± SD
Sindbis virus = test: CPE reduction assay in Vero cells; type: cell-based; conditions: read-out: Antiviral EC50, Sindbis virus
Vero cells = conditions: Vero cell cultures; microscopically detectable alteration of normal cell morphology
[10] = system: Cryptococcus neoformans (ATCC 9011); test: Agar disk diffusion, inhibition zone; type: cell-based; conditions: 100 µg/8 mm disc, triplicate, mean ± SD
Reovirus-1 = test: CPE reduction assay in Vero cells; type: cell-based; conditions: read-out: Antiviral EC50, Reovirus-1
[11] = system: Influenza A/H3N2 A/HK/7/87; test: CPE reduction assay in MDCK cells; type: cell-based; conditions: Influenza A virus
[12] = system: Aspergillus fumigatus (NCIM 2081); test: Agar disk diffusion, inhibition zone; type: cell-based; conditions: 100 µg/8 mm disc, triplicate, mean ± SD
Coxsackie virus B4 = test: CPE reduction assay in Vero cells; type: cell-based; conditions: Enterovirus B, read-out: Antiviral EC50, Coxsackie virus B4
[13] = system: Pseudomonas aeruginosa (MCCB 0035); test: MIC, broth microdilution; type: cell-based; conditions: read-out: Minimum inhibitory concentration (MIC), PA
In short: as §2

[14] = system: Salmonella typhimurium (NCIM-2501); test: Agar disk diffusion, inhibition zone; type: cell-based; conditions: 100 µg/8 mm disc, triplicate, mean ± SD
[15] = system: Klebsiella aerogenes (NCIM-2098); test: MIC, broth microdilution; type: cell-based; conditions: NCIM2098, read-out: Minimum inhibitory concentration (MIC), KA
In short: (§3)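 Antibacterial MICs by CLSI broth microdilution in Mueller-Hinton broth. Test compounds and standard drugs are serially diluted two-fold from 512 to 0.25. The bacterial broth culture is grown 2-6 h to a 0.5 McFarland turbidity, then adjusted with sterile solution to the final inoculum.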

Punta Toro virus = test: CPE reduction assay in Vero cells; type: cell-based; conditions: read-out: Antiviral EC50, Punta Toro virus
MT4 cells = conditions: MT4 cell cultures; colorimetric MTT cell viability assay
[16] = system: Escherichia coli (ATCC 8739); test: Agar disk diffusion, inhibition zone; type: cell-based; conditions: 100 µg/8 mm disc, triplicate, mean ± SD
In short: (§4)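 Agar disk diffusion on Mueller-Hinton agar plates seeded with a standard bacterial suspension. Test compound stock in DMSO, diluted with distilled water; 8 mm sterile filter-paper discs soaked in the solution. Ampicillin was the reference. Plates incubated at 35 °C for 24 h, in triplicate. Read-out is the average inhibition-zone diameter (mm) around each disc.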

[17] = system: Staphylococcus aureus (ATCC 29213); test: MIC, broth microdilution; type: cell-based; conditions: ATCC29213, read-out: Minimum inhibitory concentration (MIC), SA
In short: as §3

[18] = system: Staphylococcus aureus (ATCC 29213); test: Agar disk diffusion, inhibition zone; type: cell-based; conditions: 100 µg/8 mm disc, triplicate, mean ± SD
In short: as §4

[19] = system: Candida albicans (NCIM 2087); test: Agar disk diffusion, inhibition zone; type: cell-based; conditions: 100 µg/8 mm disc, triplicate, mean ± SD
[20] = system: Madin Darby canine kidney (MDCK) cells; conditions: dog
Vaccinia virus = test: microbe, parasite or virus in culture; type: cell-based; conditions: Orthopoxvirus vaccinia, HEL, read-out: Antiviral EC50, Vaccinia virus
[21] = system: Human embryonic lung (HEL) cells; conditions: HEL cell cultures; microscopically detectable alteration of normal cell morphology
[22] = system: Streptococcus pneumonia (ATCC 49619); test: Agar disk diffusion, inhibition zone; type: cell-based; conditions: 100 µg/8 mm disc, triplicate, mean ± SD
Adeno virus-2 = test: CPE reduction assay in HEL cells; type: cell-based; conditions: read-out: Antiviral EC50, Adeno virus-2
[23] = system: Klebsiella aerogenes (NCIM-2098); test: Agar disk diffusion, inhibition zone; type: cell-based; conditions: 100 µg/8 mm disc, triplicate, mean ± SD
Yellow Fever virus = test: microbe, parasite or virus in culture; type: cell-based; conditions: Yellow fever virus, Vero, read-out: Antiviral EC50, Yellow Fever virus
[24] = system: Bacillus cereus (NCIM-2458); test: MIC, broth microdilution; type: cell-based; conditions: NCIM2458, read-out: Minimum inhibitory concentration (MIC), BC
In short: as §2

[25] = system: Influenza A/H1N1 A/Ned/378/05; test: CPE reduction assay in MDCK cells; type: cell-based; conditions: Influenza A virus

Cc1ccc(S(=O)(=O)N2C(=O)CSC2c2ccc([N+](=O)[O-])cc2)cc1 (stereo not drawn) [5q, 3-[(4-Methylphenyl)sulfonyl]-2-(4-nitrophenyl)-1,3-thiazolidin-4-one]
Diameter of growth inhibition zone, PA [1]: 18 ± 1.2 mm | EC50 (Human Coronavirus (229E)): > 100 µM | MIC [2]: 4 µg/mL (≈ 10.6 µM) | Diameter of growth inhibition zone, LC [3]: 14 ± 0.4 mm | MIC [4]: 4 µg/mL (≈ 10.6 µM) | Diameter of growth inhibition zone, AN [5]: 22 ± 0.46 mm | MIC [6]: 4 µg/mL (≈ 10.6 µM) | EC50 (Para-influenza-3 virus): > 100 µM | MIC [7]: 16 µg/mL (≈ 42.3 µM) | EC50 (Influenza B B/Ned/537/05): > 100 µM | MIC [8]: 2 µg/mL (≈ 5.28 µM) | Diameter of growth inhibition zone, BC [9]: 12 ± 0.6 mm | EC50 (Sindbis virus): > 100 µM | Minimum cytotoxic conc. (Vero cells): >100 µM | Diameter of growth inhibition zone, CN [10]: 19 ± 1.3 mm | EC50 (Reovirus-1): > 100 µM | EC50 ([11]; read-out: Antiviral EC50, Influenza A/H3N2 A/HK/7/87, MTS): > 100 µM | EC50 ([11]; read-out: Antiviral EC50, Influenza A/H3N2 A/HK/7/87, visual CPE score): > 100 µM | Diameter of growth inhibition zone, AF [12]: 21 ± 0.63 mm | EC50 (Coxsackie virus B4): > 100 µM | MIC [13]: 32 µg/mL (≈ 84.6 µM) | Diameter of growth inhibition zone, ST [14]: 10 ± 1.1 mm | MIC [15]: 32 µg/mL (≈ 84.6 µM) | EC50 (Punta Toro virus): > 100 µM | Minimum cytotoxic conc. (MT4 cells): >125 µM | Diameter of growth inhibition zone, EC [16]: 17 ± 1.2 mm | MIC [17]: 32 µg/mL (≈ 84.6 µM) | Diameter of growth inhibition zone, SA [18]: 18 ± 1.2 mm | Diameter of growth inhibition zone, CA [19]: 23 ± 1.2 mm | Cytotoxicity, Minimum cytotoxic conc. [20]: >100 µM | EC50 (Vaccinia virus): > 100 µM | Minimum cytotoxic conc. [21]: >100 µM | Diameter of growth inhibition zone, SP [22]: 10 ± 0.45 mm | EC50 (Adeno virus-2): > 100 µM | Diameter of growth inhibition zone, KA [23]: 12 ± 0.4 mm | EC50 (Yellow Fever virus): > 100 µM | MIC [24]: 32 µg/mL (≈ 84.6 µM) | EC50 ([25]; read-out: Antiviral EC50, Influenza A/H1N1 A/Ned/378/05, MTS): > 100 µM | EC50 ([25]; read-out: Antiviral EC50, Influenza A/H1N1 A/Ned/378/05, visual CPE score): > 100 µM
